≈ marks a conversion by molar mass, not a printed value. Calls of active or inactive are those of the source.
Assays:
HOS [1] = assay: Effective dose required for inhibitory activity against HOS human tumor cell line.; type: functional; conditions: read-out: ED50 (the source's name)
Summary of the method: (§1)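 Human tumor lines were grown in RPMI-1640 with 25 mM HEPES, 0.25% sodium bicarbonate, 10% FBS and 100 µg/mL kanamycin. KB-VIN is a vincristine-resistant KB subline, and PTX10 is a 1A9 subline with mutated β-tubulin. Trypsinized cells (1500–7500/well) got compound from DMSO stock for 3 days continuous. Cells were fixed with cold 50% TCA, stained with 0.4% SRB, and read at 562 nm. ED50 is the 50% growth-reduction concentration; not active means ≤5% inhibition at the top concentration.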

1A9/ptx-10 [2] = assay: Effective dose required for inhibitory activity against PTX10 human tumor cell line; type: functional; conditions: read-out: ED50 (the source's name); summary of the method: as §1
1A9 [3] = assay: Percent inhibition against 1A9 human tumor cell line at <0.00008 ug/mL; type: functional
CAKI-1 [4] = assay: Effective dose required for inhibitory activity against CAK1 human tumor cell line; type: functional; conditions: read-out: ED50 (the source's name); summary of the method: as §1
HCT-8 = assay: Effective dose required for inhibitory activity against HCT-8 human tumor cell line.; type: functional; conditions: read-out: ED50 (the source's name); summary of the method: as §1
SK-MEL-2 [5] = assay: Effective dose required for inhibitory activity against SK-MEL-2 human tumor cell line.; type: functional; conditions: read-out: ED50 (the source's name); summary of the method: as §1
KB [6] = assay: Effective dose required for inhibitory activity against KB-VIN human tumor cell line.; type: functional; conditions: read-out: ED50 (the source's name); summary of the method: as §1
A549 [7] = assay: Effective dose required for inhibitory activity against A549 human tumor cell line.; type: functional; conditions: read-out: ED50 (the source's name); summary of the method: as §1
KB [8] = assay: Effective dose required for inhibitory activity against KB human tumor cell line.; type: functional; conditions: read-out: ED50 (the source's name); summary of the method: as §1
MCF7 [9] = assay: Effective dose required for inhibitory activity against MCF-7 human tumor cell line.; type: functional; conditions: read-out: ED50 (the source's name); summary of the method: as §1
PC-3 [10] = assay: Effective dose required for inhibitory activity against PC-3 human tumor cell line.; type: functional; conditions: read-out: ED50 (the source's name); summary of the method: as §1
1A9/ptx-10 [11] = assay: Percent inhibition against PTX10 human tumor cell line at >10 ug/mL; type: functional
1A9 [12] = assay: Effective dose required for inhibitory activity against 1A9 human tumor cell line.; type: functional; conditions: read-out: ED50 (the source's name); summary of the method: as §1
PC-3 [13] = assay: Effective dose required for inhibitory activity against PC-3 human tumor cell line; Not active; type: functional, cell-based; summary of the method: as §1
SK-MEL-2 [14] = assay: Effective dose required for inhibitory activity against SK-MEL-2 human tumor cell line; Not active; type: functional, cell-based; summary of the method: as §1
CAKI-1 [15] = assay: Effective dose required for inhibitory activity against CAK1 human tumor cell line; Not active; type: functional, cell-based; summary of the method: as §1
MCF7 [16] = assay: Percent inhibition against MCF-7 human tumor cell line at <5 ug/mL; type: functional
A549 [17] = assay: Effective dose required for inhibitory activity against A549 human tumor cell line; Not active; type: functional, cell-based; summary of the method: as §1
HOS [18] = assay: Effective dose required for inhibitory activity against HOS human tumor cell line; Not active; type: functional, cell-based; summary of the method: as §1
1A9 [19] = assay: Percent inhibition against 1A9 human tumor cell line at >10 ug/mL; type: functional
1A9 [20] = assay: Percent inhibition against 1A9 human tumor cell line at 0.10 ug/mL; type: functional
Summary of the method: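 Human ovarian 1A9 cells grown in RPMI-1640 with 25 mM HEPES, 0.25% sodium bicarbonate, 10% FBS and 100 µg/mL kanamycin. Freshly trypsinized cells seeded at 1500–7500/well; compound added from DMSO-diluted stock; 3-day continuous exposure. Cells fixed with cold 50% TCA, stained with 0.4% SRB, dye solubilized, A562 read. Percent growth inhibition given where <50% at highest concentration.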

EC50 (CAKI-1 [4]) [µg/mL] | EC50 (SK-MEL-2 [5]) [µg/mL] | EC50 (PC-3 [10]) [µg/mL] | EC50 (1A9 [12]) [µg/mL] | SMILES | EC50 (HOS [1]) [µg/mL] | EC50 (1A9/ptx-10 [2]) [µg/mL] | EC50 (HCT-8) [µg/mL] | EC50 (KB [6]) [µg/mL] | EC50 (A549 [7]) [µg/mL] | EC50 (KB [8]) [µg/mL] | EC50 (MCF7 [9]) [µg/mL] | Inhibition (1A9/ptx-10 [11]) [%] | NA (SK-MEL-2 [14]) | NA (CAKI-1 [15]) | Inhibition (MCF7 [16]) [%] | other results
15.3 (≈ 24.5 µM) | 14.1 (≈ 22.6 µM) | 9.2 (≈ 14.7 µM) | 0.078 (≈ 0.125 µM) | CCCCCCCCCCCC[C@H](O)[C@@H]1CC[C@@H]([C@@H](O)CCCCCCC(O)CCCCC[C@@H](O)CC2=C[C@H](C)OC2=O)O1 (stereo partly drawn) [ANNOMONTACIN] | 14.1 (≈ 22.6 µM) | 6.8 (≈ 10.9 µM) | 13.7 (≈ 21.9 µM) | 13.7 (≈ 21.9 µM) | 11.8 (≈ 18.9 µM) | 9.2 (≈ 14.7 µM) |  |  |  |  | 51 | 
16.3 (≈ 27.3 µM) | 13.1 (≈ 21.9 µM) | 7.8 (≈ 13.1 µM) | 0.5 (≈ 0.838 µM) | CCCCCCCCCCCC[C@@H](O)[C@H]1CC[C@H]([C@H](O)CCCCCC(O)CCCC[C@@H](O)CC2=C[C@H](C)OC2=O)O1 (stereo partly drawn) | 13.1 (≈ 21.9 µM) | 9.3 (≈ 15.6 µM) | 14.2 (≈ 23.8 µM) | 17 (≈ 28.5 µM) | 12 (≈ 20.1 µM) | 11.8 (≈ 19.8 µM) |  |  |  |  | 57 | 
> 20 | > 20 | > 20 | 0.96 (≈ 1.65 µM) | CCCCCCCCCCCC[C@@H](O)[C@H]1CC[C@H]([C@H](O)CCCCCCCCCC[C@@H](O)CC2=C[C@H](C)OC2=O)O1 [MURISOLIN] |  |  | > 20 | > 20 |  | > 20 | > 20 | 21 |  |  |  | NA (A549 [17]): inactive; NA (HOS [18]): inactive
 |  | > 20 |  | CCCCCCCCC[C@H](O)[C@@H]1CC[C@H]([C@H]2CC[C@@H](CCCCCCCCCC[C@H](O)CC3=C[C@H](C)OC3=O)O2)O1 | > 20 |  | > 20 | > 20 | > 20 | > 20 | > 20 | 23 | inactive | inactive |  | inhibition at 0.1 µg/mL (1A9 [20]): 47%

SMILES | EC50 (CAKI-1 [4]) [µg/mL] | EC50 (SK-MEL-2 [5]) [µg/mL] | EC50 (PC-3 [10]) [µg/mL] | EC50 (1A9 [12]) [µg/mL] | EC50 (HOS [1]) [µg/mL] | EC50 (1A9/ptx-10 [2]) [µg/mL] | EC50 (HCT-8) [µg/mL] | EC50 (KB [6]) [µg/mL] | EC50 (A549 [7]) [µg/mL] | EC50 (KB [8]) [µg/mL] | EC50 (MCF7 [9]) [µg/mL] | Inhibition (1A9/ptx-10 [11]) [%] | NA (SK-MEL-2 [14]) | NA (CAKI-1 [15]) | Inhibition (MCF7 [16]) [%] | other results
CCCCCCCCCC[C@@H](O)[C@@H]1CC[C@@H]([C@@H]2CC[C@@H]([C@H](O)CCCCCCCCCC(O)CC3=CC(C)OC3=O)O2)O1 (stereo partly drawn) [BULLATACIN] | 16.8 (≈ 27.6 µM) | 17.1 (≈ 28.1 µM) | 14.3 (≈ 23.5 µM) |  | 11.9 (≈ 19.5 µM) | 8 (≈ 13.1 µM) | 14.9 (≈ 24.5 µM) | 16.1 (≈ 26.4 µM) | 13.3 (≈ 21.8 µM) | 10 (≈ 16.4 µM) | 8.4 (≈ 13.8 µM) |  |  |  |  | Inhibition (1A9 [3]): 55%
CCCCCCCCCCCC[C@@H](O)[C@H]1CC[C@H]([C@H](O)CCCCCCCCCCCCC2=C[C@H](C)OC2=O)O1 [REL-SOLAMIN] |  |  |  | 7.8 (≈ 13.8 µM) | > 20 |  | > 20 | > 20 | > 20 | > 20 | > 20 | 18 | inactive | inactive |  | NA (PC-3 [13]): inactive
CCCCCCCCCCCC[C@@H](O)[C@H]1CC[C@H]([C@H](O)CCCC[C@H](O)CCCCC[C@@H](O)CC2=CC(C)OC2=O)O1 (stereo partly drawn) [ANNONACIN] | 9.8 (≈ 16.4 µM) | 13.8 (≈ 23.1 µM) | 8.2 (≈ 13.7 µM) | 0.07 (≈ 0.117 µM) | 8.2 (≈ 13.7 µM) | 6 (≈ 10.1 µM) | 7.9 (≈ 13.2 µM) | 10.3 (≈ 17.3 µM) | 7.8 (≈ 13.1 µM) | 7.5 (≈ 12.6 µM) |  |  |  |  | 62 | 
CCCCC/C=C\CCC(O)C(O)CCCC[C@@H](O)[C@@H]1CC[C@@H](CCCCCCCCCCCCC2=C[C@H](C)OC2=O)O1 (stereo partly drawn) |  |  | > 20 |  |  |  | > 20 | > 20 |  | > 20 | > 20 | 13 | inactive | inactive |  | NA (A549 [17]): inactive; NA (HOS [18]): inactive; Inhibition (1A9 [19]): 39%

Reference: ChEMBL document CHEMBL1145845, “Acetogenins as selective inhibitors of the human ovarian 1A9 tumor cell line” (2003)
